# Most compounds without a hit are left out; they make up all but 2.4% or so of the library.
# MT stabilize HCS: microtubule stabilization, imaging screen. HeLa tubulin immunostaining HCS, 24 h; share of cells brighter than vehicle mean+2SD. % tubulin-high responders, % at 10 µM. actives 0.83% (n = 200,000);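 active = plate Z-score above 3 for both tubulin-high and condensed-nucleus cell shares, with cell loss under 80%, at 10 µM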;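 also: anti alpha tubulin signal scored within the nucleus-defined area of each cell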
# bCat nuc transl: alters nuclear translocation of beta-catenin in HeLa cells; immunofluorescence imaging; nuclear translocation activity, % at 5 µM; actives 0.3% (n = 190,000);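 active = nuclear translocation activity above 50% at 5 µM, with a well cell count of 50 or more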;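 also: per-cell ratio of nuclear to cytoplasmic median beta-catenin stain intensity; plate controls were DMSO negative control for no effect and GSK-3 inhibitor IX positive control for full effect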
#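 Assay system: human HeLa cells, native beta-catenin; doses: 5 µM primary, 0.02–20 µM confirmation; incubation: compound treatment 24 h, 37°C, 5% CO2; technique: fluorescence imaging of beta-catenin antibody stain plus DAPI; measure: % activation, nuclear-to-cytoplasmic median beta-catenin signal ratio per cell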
# EP2 mod: EP2 receptor (human) modulation. P43116. EP2-expressing cells, cAMP HTRF FRET, PGE2 co-stimulation. actives 0.83% (n = 260,000). induction, % at 25 µM;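 active = compounds whose cAMP rise, as percent of the full-agonist control response, exceeds 60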;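 also: rat C6 glioma line stably carrying human EP2 under a CMV promoter; the protocol text gives 20 µM as final concentration; 100% = response of wells given 1 µM PGE2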
# Target sequence (P43116 whole entry, looked up): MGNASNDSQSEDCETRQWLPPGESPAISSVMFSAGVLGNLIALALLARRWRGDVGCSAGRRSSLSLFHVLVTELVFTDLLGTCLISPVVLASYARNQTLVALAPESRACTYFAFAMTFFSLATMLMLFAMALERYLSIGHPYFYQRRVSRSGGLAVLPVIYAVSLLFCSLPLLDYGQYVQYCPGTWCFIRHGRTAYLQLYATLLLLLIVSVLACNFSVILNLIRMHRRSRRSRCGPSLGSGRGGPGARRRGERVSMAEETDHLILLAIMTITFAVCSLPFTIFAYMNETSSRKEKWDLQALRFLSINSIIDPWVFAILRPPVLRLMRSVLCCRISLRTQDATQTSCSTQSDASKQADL
# Tb hexokinase: blocks Trypanosoma brucei hexokinase 1 activity; actives 0.11% (n = 220,000); recombinant TbHK1, G6PDH-coupled NADH A340; inhibition, % at 10 µM;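 active = inhibition of 50% or more in the single-dose primary screen; inactive = inhibition below 50%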
# Efa HMGR inh: blocks class II HMG-CoA reductase of Enterococcus faecalis | purified E. faecalis HMGR, NADPH absorbance 340 nm kinetic | inhibition, % at 10 µM | actives 0.41% (n = 190,000) | AID 1066;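 active = inhibition above a set limit, the median over all tested compounds plus 3 SD, cut at about 9.5% in these data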;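 also: enzyme runs in reverse so mevalonate oxidation gives rising NADPH absorbance; 0% = complete reaction with DMSO and 100% = background rate lacking mevalonate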
# PGE2 EP2 inh: inhibitors of human EP2 prostaglandin E2 receptor; C6 glioma cells expressing human EP2, cAMP TR-FRET; cells stimulated with saturating PGE2; P43116; actives 0.52% (n = 260,000); inhibition, % at 25 µM;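 active = percent inhibition above 40 after rounding to a whole number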;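 also: rat C6 glioma host cells with rolipram phosphodiesterase inhibitor present; the protocol text gives 20 µM as final concentration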
# Starred values were filed as active, the others as inactive; · = no result given; ! = not confirmed by another sample.
SMILES,MT stabilize HCS,bCat nuc transl,EP2 mod,Tb hexokinase,Efa HMGR inh,PGE2 EP2 inh
C/C(=N/NC(=O)c1cc(O)c(O)c(O)c1)c1ccc([N+](=O)[O-])cc1,5,-1,22,-2,21*,7
C/C(=N\NC(=S)NCc1ccccc1)c1ccccc1F,2,-2,64*,-2,-2,3
COc1cc(NC(=O)c2cnn3c(C(F)F)cc(C4CC4)nc23)c(OC)cc1Cl,2,-8,19,-11,-6,4
COc1cccc(NC2OC(=O)c3ccccc32)c1 (stereo not given),·,·,-35,·,·,7
CC(NC(=O)c1n[nH]c2c1CCCCC2)c1ccc2c(c1)CCC2 (stereo not given),·,·,-41,·,·,3
O=C(NC1CCCCC1)NC1CCN(CC(=O)c2ccccc2)CC1,·,·,-2,·,·,8
CN(C)C(=O)c1ccc2c(c1[N+](=O)[O-])C(=O)c1ccccc1C2=O,3,-1,-34,0,-8,7
O=C1NC(=Nc2ccccc2)S/C1=C\c1cccn1-c1ccccc1,21*,10,17,-19,1,23
O=C(c1c(F)cccc1F)N1CCCc2ccccc21,·,·,37,·,·,6
COC(=O)C1=C(CSc2nc3c(cc2C#N)CN(C)CC3)OC(N)=C(C#N)C1c1ccc(F)cc1 (stereo not given),5,·,-22,-12,14*,6
CCn1c2ccccc2c2cc(/C=N/NC(=O)c3ccc(O)cc3)ccc21,17*,52*,-1,-34,-5,4
CN(C)Cc1cc(C(F)(F)F)ccc1C(O)(c1ccccc1)c1ccccc1,·,·,-18,·,·,46*
Cc1ccc(OCCCC(=O)Nc2nnc(C)s2)cc1,·,·,-11,·,·,4
CCOC(=O)c1c(C)[nH]c(C(=O)N/N=C/c2cccc(OC)c2)c1C,20*,0,-10,-4,3,23
CCOC(=O)c1[nH]c(C)c(C(=O)OCC)c1C,3,·,1,-6,0,10
CCN(CC)C(=S)NCCc1ccccc1,2,0,-13,-2,12*,14
CCCn1nnnc1NC(=O)c1cccc(Cl)c1,·,·,-9,·,·,9
CCOC(=O)CSc1ccc(-c2nc3cc(C)c(C)cc3[nH]2)cn1,2,1,-62,-24,-2,57*!
CCC1C/C(=C\c2cccnc2)C(=O)/C(=C/c2cccnc2)C1 (stereo not given),45*,-1,-44,-20,-3,4
Cc1cc(NC(=O)CSc2ccccc2)no1,3,-3,-11,-2,5,4
O=C1c2ccccc2C(Nc2cccc(C(F)(F)F)c2)N1Cc1ccco1 (stereo not given),2,·,61*,-2,-2,21
COc1ccc(Nc2nc3ccccc3nc2-n2nc(C)cc2C)cc1,2,·,65*,-4,-2,9
COc1ccc(N2CCN(C(=O)c3ccc(CS(=O)(=O)c4ccc(OC)cc4)o3)CC2)cc1,5,·,-11,-8,-6,15
CCN(CC)S(=O)(=O)c1ccc(-c2nnc(SCC(=O)N3CCC(C)CC3)o2)cc1,·,·,-20,·,·,13
Cc1ccc(S(=O)(=O)O[C@H]2C[C@@H](C(C)(C)C)CC[C@@H]2c2ccccc2)cc1,·,·,32,·,·,43*
SMILES,MT stabilize HCS,bCat nuc transl,EP2 mod,Tb hexokinase,Efa HMGR inh,PGE2 EP2 inh
COc1cc(C(=O)OCC(=O)c2cc(C)n(C)c2C)cc(OC)c1OC,2,69*,-9,-16,-2,12
Cc1ccc2nc(/C(C#N)=C\c3ccc([N+](=O)[O-])o3)[nH]c2c1,62,·,-40,-10,-9,64*
COCCNc1nc2c(c(=O)[nH]c(=O)n2C)n1Cc1ccccc1,·,·,0,·,·,11
COC(=O)c1cccc(NS(=O)(=O)c2ccc(OC)cc2)c1C,35*,53*,-47,3,-12,12
Cc1onc(-c2ccncc2)c1C(=O)N1CCC(C2CCCCC2)C1 (stereo not given),·,·,2,·,·,10
Cc1ccc(-n2c(=O)[nH]c3c(C(N)=O)nc(-c4cnn(C)c4C)nc32)cc1,·,·,10,·,·,·
CCS(=O)(=O)n1nc(-c2ccco2)nc1N,2,1,17,-3,10*,5
COc1ccc(CCNC(=O)C2CCN(S(=O)(=O)N3CC(C)CC(C)C3)CC2)cc1OC (stereo not given),4,-1,0,53*,-4,7
CCSc1cnn(-c2ccccc2)c(=O)c1SCC,2,·,3,-24,-3,136*
COc1ccccc1-c1cc(C(=O)Nc2cccnc2)no1,24*,70*,-18,2,1,·
O=C(c1cccs1)N1N=C(c2ccc(O)cc2)CC1c1ccccc1 (stereo not given),3,-3,65*,-4,1,10
O=C1CC[C@@H](NCc2cnc(N3CCCCC3)nc2)[C@H](c2cc(F)cc(F)c2)N1,·,·,-10,·,·,6
CC(C)(C)C1=NN(CC(=O)Nc2nccs2)C(=O)c2cc3ccccc3n2C1,·,·,33,·,·,6
COC(=O)c1[nH]c(=O)c2ccccc2c1O,3,0,19,-14,0,11
CCOc1ccc2nc(SCC(=O)Nc3ccc(OC)c(OC)c3)sc2c1,·,·,-83,·,·,7
COc1ccccc1NC(=O)/C=C/c1ccc2c(c1)OCO2,19*,-2,-58,-24,-1,4
CCOC(=O)c1sc(NC(=O)CSc2ncccc2-c2nc3ccccc3[nH]2)c(C#N)c1C,·,·,-4,·,·,30
COc1cc(OC)c(C(C)=O)c(O)c1C,·,·,21,·,·,5
CCN1/C(=C\c2ccc3cc(C)ccc3[n+]2CC)Sc2cc(C)c(C)cc21,9,0,-37,4,0,61*
COc1cccc2cc(-c3cn4ccc(C)cc4n3)c(=O)oc12,2,·,·,-11,·,1
COc1ccc(N2CC(C(=O)Nc3ccccc3Cl)CC2=O)cc1 (stereo not given),·,·,-7,·,·,7
Cc1ccc(N=Nc2c(O)c(S(=O)(=O)O)cc3cc(S(=O)(=O)O)ccc23)c(C)c1,·,·,10,·,·,42*
CCC(C)(C)n1nnnc1C(c1cc2cc(OC)ccc2[nH]c1=O)N1CCCc2ccccc21 (stereo not given),·,·,52,·,·,10
COc1ccc(NS(=O)(=O)c2cccc(NC(=O)c3ccc(Cl)nc3)c2)cc1,16*,1,-61,9,-5,4
Cc1cccnc1NC(=S)Nc1ncccc1C,·,-3,4,-4,·,12
COc1ccc2cc(CN(CC3CCCO3)C(c3nnnn3C3CCCC3)C(C)C)c(=O)[nH]c2c1 (stereo not given),·,·,40,·,·,4

# High-throughput results from PubChem BioAssay.
